# SDO1 yeast rescue – compounds rescuing growth of sdo1-depleted yeast, bone marrow failure model | S. cerevisiae sdo1-depleted JHY4D growth rescue, OD600 30 h; stronger effect = higher value; pdr5 snq2 efflux-pump mutant strain | AID 817 | z-score at 10 µM | actives 0.21% (n = 140,000);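 active = z-score above 3 at both the 24 hr and the 30 hr optical density reads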
# Yeast growth inh – chemicals that inhibit yeast BB579 growth in restrictive medium (lifespan-shortening candidates); S. cerevisiae BB579 growth, OD615, 48 h; inhibition, % at 10 µM; actives 0.51% (n = 140,000); AID 804;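 active = inhibition above a set limit, 3 SD over the mean compound inhibition, cut at about 44% in these data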
#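 System: DeaD yeast strain BB579; buffer or medium: CSMM-D dextrose restrictive medium; technique: OD at 615 nm; schedule: 4 h cell preincubation, 48 h compound exposure, 30 °C humidified; doses: single 10 µM dose; controls: amphotericin B 10 µg/mL, positive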
# Yeast life ext – extends the lifespan of yeast. S. cerevisiae growth with nicotinamide, OD615; deaD strain in restrictive glucose medium. inhibition of the nicotinamide effect, % at 10 µM. actives 0.68% (n = 130,000). AID 775;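 active = inhibition above a set limit, placed 3 SD over the median of all compounds, cut at about 26% in these data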
#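 Buffer or medium: CSMM-D glucose medium, restrictive; test system: modified budding yeast, DeaD strain; compound: single dose 10 µM compound, 0.25% DMSO; schedule: culture preincubation 4 h, compound exposure 48 h, both 30 °C; detection: optical density (absorbance) at 615 nm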
# RAM inhibit – blocks the yeast RAM network. S. cerevisiae dse1pr::URA3 reporter, 5-FOA growth OD615, 2 d; analog-sensitive cbk1-as2 kinase mutant strain. inhibition, % at 50 µM. actives 1.8% (n = 190,000). AID 868;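 active = inhibition above a set limit, 3 SD over mean compound inhibition, cut at about 8.4% in these data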;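 also: inhibition rescues growth on 5-FOA so higher OD means more RAM inhibition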
# SDO1 rescue DR – confirmation of growth rescue in SDO1-depleted yeast, bone marrow failure. AID 949. actives 44% (n = 440). OD recovery (concentration not given with the values). S. cerevisiae JHY4D (SDO1-depleted) growth rescue, OD600, 30 h; stronger effect = higher value; efflux-deficient strain, SNQ2 and PDR5 mutated. shares compounds with SDO1 yeast rescue;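 active = yeast growth recovered at 30 hours, either rising with dose fitted slope above 0.001 or with average optical density gain above 0.07, some results past the limit were not filed as active; inactive = growth falling with dose or no effect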
# A number is an active result; 0 = inactive; - = no result shown. An excerpt weighted towards active compounds, which were near 2.7% of everything screened.
SMILES,SDO1 yeast rescue,Yeast growth inh,Yeast life ext,RAM inhibit,SDO1 rescue DR
CCN1C(=O)C(CC(=O)Nc2ccc(Br)cc2)N(CCCc2ccccc2)C1=S (stereo not drawn),0,0,0,10.9,-
COCCCNC(=O)CCN1C(=O)COc2ccccc21,0,0,0,0,-
O=C(Nc1ccc2c(c1)S(=O)(=O)N=C1CCCCCN12)c1ccccc1Cl,-,-,-,0,-
CCOc1ccc(NC(=O)COC(=O)C2(C)CC2(Cl)Cl)c([N+](=O)[O-])c1 (stereo not drawn),-,-,-,9.1,-
O=C(Nc1cccnc1Cl)c1noc2c1CCc1ccccc1-2,-,-,-,0,-
COc1ccc(C(=O)N2CCN=C2SCc2cccnc2)cc1OC,0,0,0,0,0
COc1ccc(OC)c(S(=O)(=O)n2nnc3cc(Cl)ccc32)c1,0,0,0,0,-
CCN1CCN(CC(O)COCCOc2ccc(Br)cc2)CC1 (stereo not drawn),6.9,0,0,0,0
CC(C)C(=O)N1CCN(c2nc(-c3ccc(Cl)cc3)cs2)CC1,-,-,-,0,-
Cc1ccc2nc(NC(=O)c3ccc(Cn4cc(Cl)cn4)o3)sc2c1,0,0,0,0,-
CCOc1ccc(C(=O)NC(=S)NCc2cccnc2)cc1,0,0,0,0,0.105
CC(OC(=O)CCCN1C(=O)c2ccccc2C1=O)C(=O)Nc1ncc(Cl)cc1Cl (stereo not drawn),0,0,30,0,-
COc1ccc(O)c(C(=O)CC(=O)c2ccccc2)c1,0,0,0,0,-
c1ccc(-c2nnnc3ccccc23)cc1,0,0,0,0,-
COc1cc(-n2c(=O)c3ccccc3n(CC(=O)c3ccc(F)cc3)c2=O)cc(OC)c1OC,-,-,-,0,-
CCOC(=O)c1oc2ccccc2c1NC(=O)c1cccc(OC)c1OC,0,0,0,0,0.0947
CCOC(=O)CSc1nc2ccccc2c(=O)n1CC(C)C,-,-,-,0,-
CCOC(=O)C1=C(C(F)(F)F)Nc2ncnn2C1c1cccc(OC)c1OC (stereo not drawn),0,0,0,0,-
COc1cccc(/C=C/C(=O)OCC(=O)Nc2cccc(S(=O)(=O)N(C)C)c2)c1,-,-,-,0,-
CS(=O)(=O)c1sc2nc(-c3cccs3)cc(-c3ccccc3)c2c1N,0,0,0,10.7,-
COCCN1C(=O)C(O)=C(C(=O)c2ccco2)C1c1cccc(Oc2ccccc2)c1 (stereo not drawn),9,0,0,0,0.076
Cc1ccc(S(=O)(=O)Cn2nnnc2C(C(C)C)N2CCN(Cc3ccco3)CC2)cc1 (stereo not drawn),0,0,0,0,-
CCOC(=O)c1cnn(CCOC(=O)c2cccc(F)c2)c1NC(=O)c1cccc(F)c1,0,0,0,0,-
COc1cccc2c1OCC/C2=N\NC(=O)COc1ccc(C)cc1,0,0,0,0,0
CCN(CC)S(=O)(=O)c1ccc(-c2nnc(SCC(=O)Nc3nc(C)cs3)o2)cc1,0,0,0,0,0
SMILES,SDO1 yeast rescue,Yeast growth inh,Yeast life ext,RAM inhibit,SDO1 rescue DR
S=c1sc2c(N3CCOCC3)ncnc2n1-c1ccccc1,7.63,0,0,0,0
COC(=O)c1sccc1NC(=O)c1ccc(OC)c(OC)c1,0,0,0,0,0
O=C(CSc1nnnn1-c1ccccc1)Nc1nc(-c2ccccc2)ns1,0,0,0,0,0.0706
CCOC(=O)c1cc2sc(C)cc2n1CC(=O)N(CC)CC,0,0,0,0,-
CC(OC(=O)c1c2c(nc3ccccc13)/C(=C\c1ccc3c(c1)OCO3)CCC2)C(=O)Nc1ccc(S(N)(=O)=O)cc1 (stereo not drawn),0,0,0,0,0.0846
O=C(Cn1cnc2ccccc2c1=O)Nc1ccccc1N1CCOCC1,-,-,-,0,-
O=C(CSc1nnc(-c2ccc(S(=O)(=O)N3CCCC3)cc2)o1)NCc1ccco1,0,0,0,0,0
CC1=C(C(=O)NCc2ccc3c(c2)OCO3)C2(CCC(C)CC2)OC1=O (stereo not drawn),0,0,0,0,0
CC(=O)n1cc([C@H]2C=C(C(=O)O)O[C@@H](OCCCCO)C2)c2ccccc21,-,-,-,0,-
Cn1c(=O)c2c(ncn2CC(=O)N2CCN(c3cccc(Cl)c3)CC2)n(C)c1=O,14.3,0,0,0,0
COc1ccc(-c2nc(CCl)cs2)cc1OC,-,-,-,0,-
COc1ccccc1OC(C)C(=O)O (stereo not drawn),5.15,0,0,0,0

# Screening results from PubChem BioAssay.
